Laboratory results taken from ChEMBL document CHEMBL1933017, “Synthesis and biological evaluation of some thiazolidinones as antimicrobial agents” (2012).

How the values were obtained:
Aspergillus niger [1] = assay: Antifungal activity against Aspergillus niger after 48 hrs by agar streak dilution method; type: functional
Method in brief: (§1)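 Fungal MIC by agar streak dilution on Sabouraud dextrose agar, poured 4–5 mm deep. Compound from a DMSO stock (100 μg/mL) was incorporated at serial concentrations of 3.12–100 µg/mL. Plates were inoculated with about 10⁵ CFU/mL of suspension and incubated at (37 ± 1) °C for 48 h. Each value is the mean of three independent experiments.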

Aspergillus clavatus [2] = assay: Antifungal activity against Aspergillus clavatus after 48 hrs by agar streak dilution method; type: functional; method in brief: as §1
Aspergillus clavatus [3] = assay: Antifungal activity against Aspergillus clavatus at 100 ug/disc after 24 hrs by disc diffusion method; type: functional; settings: read-out: DIZ
Method in brief: (§2)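 Paper disc diffusion on autoclaved Mueller-Hinton agar poured 5 mm deep. Agar was swab-inoculated with 10⁵ CFU/mL suspension (0.5 McFarland). Discs 6.25 mm across were soaked in compound solution in DMSO (3.12–100 µg/mL) and plates incubated 24 h at (37 ± 1) °C. Read-out was inhibition zone (mm). DMSO control disc; ciprofloxacin or ketoconazole reference, 100 µg/disc. Mean of three independent experiments.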

Pseudomonas aeruginosa [4] = assay: Antibacterial activity against Pseudomonas aeruginosa […] after 24 hrs by agar streak dilution method; type: functional
Salmonella typhi [5] = assay: Antibacterial activity against Salmonella Typhi after 24 hrs by agar streak dilution method; type: functional, Salmonella enterica subsp. enterica serovar Typhi; settings: Salmonella enterica
Method in brief: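 Agar streak dilution: DMSO stock (100 µg/mL) graded into molten sterile nutrient agar, poured 4–5 mm deep and solidified. Plates carry serial dilutions spanning 3.12–100 µg/mL. Applied ~10⁵ CFU/mL suspension, then incubated 24 h at (37 ± 1) °C. MIC read as the lowest inhibitory concentration; each value is the mean of three independent experiments.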

Klebsiella pneumoniae [6] = assay: Antibacterial activity against Klebsiella pneumoniae at 100 ug/disc after 24 hrs by disc diffusion method; type: functional; settings: read-out: DIZ; method in brief: as §2
Staphylococcus aureus [7] = assay: Antibacterial activity against Staphylococcus aureus after 24 hrs by agar streak dilution method; type: functional
Method in brief: (§3)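 MIC by agar streak dilution. Graded amounts of DMSO stock (100 μg/mL) were mixed into molten sterile nutrient agar and poured 4–5 mm deep. Serial concentrations spanned 3.12–100 µg/mL. Plates were inoculated with about 10⁵ CFU/mL of bacterial suspension and incubated at (37 ± 1) °C for 24 h. Each value is the mean of three independent experiments.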

Escherichia coli [8] = assay: Antibacterial activity against Escherichia coli at 100 ug/disc after 24 hrs by disc diffusion method; type: functional; settings: read-out: DIZ; method in brief: as §2
Proteus vulgaris [9] = assay: Antibacterial activity against Proteus vulgaris at 100 ug/disc after 24 hrs by disc diffusion method; type: functional; settings: read-out: DIZ; method in brief: as §2
Escherichia coli [10] = assay: Antibacterial activity against Escherichia coli after 24 hrs by agar streak dilution method; type: functional; method in brief: as §3
Candida albicans [11] = assay: Antifungal activity against Candida albicans at 100 ug/disc after 24 hrs by disc diffusion method; type: functional; settings: read-out: DIZ; method in brief: as §2
Aspergillus niger [12] = assay: Antifungal activity against Aspergillus niger at 100 ug/disc after 24 hrs by disc diffusion method; type: functional; settings: read-out: DIZ; method in brief: as §2
Candida albicans [13] = assay: Antifungal activity against Candida albicans after 48 hrs by agar streak dilution method; type: functional; method in brief: as §1
Bacillus cereus [14] = assay: Antibacterial activity against Bacillus cereus after 24 hrs by agar streak dilution method; type: functional; method in brief: as §3
Proteus vulgaris [15] = assay: Antibacterial activity against Proteus vulgaris after 24 hrs by agar streak dilution method; type: functional; method in brief: as §3
Pseudomonas aeruginosa [16] = assay: Antibacterial activity against Pseudomonas aeruginosa at 100 ug/disc after 24 hrs by disc diffusion method; type: functional; settings: read-out: DIZ; method in brief: as §2
Shigella flexneri [17] = assay: Antibacterial activity against Shigella flexneri after 24 hrs by agar streak dilution method; type: functional; method in brief: as §3
Shigella flexneri [18] = assay: Antibacterial activity against Shigella flexneri at 100 ug/disc after 24 hrs by disc diffusion method; type: functional; settings: read-out: DIZ; method in brief: as §2
Aspergillus fumigatus [19] = assay: Antifungal activity against Aspergillus fumigatus at 100 ug/disc after 24 hrs by disc diffusion method; type: functional; settings: read-out: DIZ; method in brief: as §2
Salmonella typhi [20] = assay: Antibacterial activity against Salmonella Typhi at 100 ug/disc after 24 hrs by disc diffusion method; type: functional, Salmonella enterica subsp. enterica serovar Typhi; settings: Salmonella enterica, read-out: DIZ
Method in brief: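 Paper disc diffusion on Mueller-Hinton agar poured 5 mm deep; 10⁵ CFU/mL suspension (0.5 McFarland) swabbed over surface. 6.25 mm filter paper discs soaked in compound in DMSO, incubated 24 h at (37 ± 1) °C; inhibition zone diameter in mm. DMSO disc as blank; ciprofloxacin 100 µg/disc as reference. Mean of three independent experiments.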

Klebsiella pneumoniae [21] = assay: Antibacterial activity against Klebsiella pneumoniae […] after 24 hrs by agar streak dilution method; type: functional
Bacillus cereus [22] = assay: Antibacterial activity against Bacillus cereus at 100 ug/disc after 24 hrs by disc diffusion method; type: functional; settings: read-out: DIZ; method in brief: as §2
Aspergillus fumigatus [23] = assay: Antifungal activity against Aspergillus fumigatus after 48 hrs by agar streak dilution method; type: functional; method in brief: as §1
Staphylococcus aureus [24] = assay: Antibacterial activity against Staphylococcus aureus at 100 ug/disc after 24 hrs by disc diffusion method; type: functional; settings: read-out: DIZ; method in brief: as §2

CCN1CCN(CC2SC(c3ccc(OC)c(OC)c3)N(c3ccc(Nc4nc(Oc5cc(=O)n(C)c6ccccc56)nc(N(C)C)n4)cc3)C2=O)CC1 (configuration not stated)
23 mm: zone of inhibition at 100 µg/disc (Klebsiella pneumoniae [6]) | zone of inhibition at 100 µg/disc (Proteus vulgaris [9]) | zone of inhibition at 100 µg/disc (Candida albicans [11]) | zone of inhibition at 100 µg/disc (Staphylococcus aureus [24])
24 mm: zone of inhibition at 100 µg/disc (Aspergillus clavatus [3]) | zone of inhibition at 100 µg/disc (Escherichia coli [8]) | zone of inhibition at 100 µg/disc (Pseudomonas aeruginosa [16]) | zone of inhibition at 100 µg/disc (Bacillus cereus [22])
25 mm: zone of inhibition at 100 µg/disc (Salmonella typhi [20])
25 µg/mL: MIC (Salmonella typhi [5]) | MIC (Staphylococcus aureus [7]) | MIC (Escherichia coli [10]) | MIC (Aspergillus fumigatus [23])
100 µg/mL: MIC (Aspergillus niger [1])
21 mm: zone of inhibition at 100 µg/disc (Aspergillus niger [12])
26 mm: zone of inhibition at 100 µg/disc (Aspergillus fumigatus [19])
50 µg/mL: MIC (Aspergillus clavatus [2]) | MIC (Candida albicans [13]) | MIC (Proteus vulgaris [15]) | MIC (Shigella flexneri [17]) | MIC (Klebsiella pneumoniae [21])
22 mm: zone of inhibition at 100 µg/disc (Shigella flexneri [18])
12.5 µg/mL: MIC (Pseudomonas aeruginosa [4]) | MIC (Bacillus cereus [14])

CCN1CCN(CC2SC(c3ccc(O)cc3O)N(c3ccc(Nc4nc(Oc5cc(=O)n(C)c6ccccc56)nc(N(C)C)n4)cc3)C2=O)CC1 (configuration not stated)
15 mm: zone of inhibition at 100 µg/disc (Escherichia coli [8]) | zone of inhibition at 100 µg/disc (Aspergillus fumigatus [19]) | zone of inhibition at 100 µg/disc (Staphylococcus aureus [24])
11 mm: zone of inhibition at 100 µg/disc (Aspergillus niger [12])
100 µg/mL: MIC (Aspergillus niger [1]) | MIC (Aspergillus clavatus [2]) | MIC (Pseudomonas aeruginosa [4]) | MIC (Salmonella typhi [5]) | MIC (Staphylococcus aureus [7]) | MIC (Escherichia coli [10]) | MIC (Candida albicans [13]) | MIC (Bacillus cereus [14]) | MIC (Proteus vulgaris [15]) | MIC (Shigella flexneri [17]) | MIC (Klebsiella pneumoniae [21]) | MIC (Aspergillus fumigatus [23])
< 10 mm: zone of inhibition at 100 µg/disc (Candida albicans [11])
14 mm: zone of inhibition at 100 µg/disc (Proteus vulgaris [9]) | zone of inhibition at 100 µg/disc (Salmonella typhi [20])
16 mm: zone of inhibition at 100 µg/disc (Klebsiella pneumoniae [6]) | zone of inhibition at 100 µg/disc (Shigella flexneri [18])
17 mm: zone of inhibition at 100 µg/disc (Aspergillus clavatus [3]) | zone of inhibition at 100 µg/disc (Pseudomonas aeruginosa [16]) | zone of inhibition at 100 µg/disc (Bacillus cereus [22])

CCN1CCN(CC2SC(c3cccc(O)c3O)N(c3ccc(Nc4nc(Oc5cc(=O)n(C)c6ccccc56)nc(N(C)C)n4)cc3)C2=O)CC1 (configuration not stated)
14 mm: zone of inhibition at 100 µg/disc (Salmonella typhi [20])
100 µg/mL: MIC (Aspergillus niger [1]) | MIC (Aspergillus clavatus [2]) | MIC (Pseudomonas aeruginosa [4]) | MIC (Salmonella typhi [5]) | MIC (Staphylococcus aureus [7]) | MIC (Escherichia coli [10]) | MIC (Candida albicans [13]) | MIC (Bacillus cereus [14]) | MIC (Proteus vulgaris [15]) | MIC (Shigella flexneri [17]) | MIC (Klebsiella pneumoniae [21]) | MIC (Aspergillus fumigatus [23])
< 10 mm: zone of inhibition at 100 µg/disc (Escherichia coli [8]) | zone of inhibition at 100 µg/disc (Candida albicans [11]) | zone of inhibition at 100 µg/disc (Aspergillus niger [12]) | zone of inhibition at 100 µg/disc (Shigella flexneri [18]) | zone of inhibition at 100 µg/disc (Staphylococcus aureus [24])
11 mm: zone of inhibition at 100 µg/disc (Pseudomonas aeruginosa [16])
13 mm: zone of inhibition at 100 µg/disc (Proteus vulgaris [9]) | zone of inhibition at 100 µg/disc (Aspergillus fumigatus [19])
16 mm: zone of inhibition at 100 µg/disc (Klebsiella pneumoniae [6])
12 mm: zone of inhibition at 100 µg/disc (Aspergillus clavatus [3]) | zone of inhibition at 100 µg/disc (Bacillus cereus [22])
